We go through 15 compounds from paper PMC10688270 (Neurochemical research, 2019).

Assay [1] has as its target T1, SXc− (Homo sapiens, UniProt Q9UPY5).
T1 sequence (Q9UPY5 1-501): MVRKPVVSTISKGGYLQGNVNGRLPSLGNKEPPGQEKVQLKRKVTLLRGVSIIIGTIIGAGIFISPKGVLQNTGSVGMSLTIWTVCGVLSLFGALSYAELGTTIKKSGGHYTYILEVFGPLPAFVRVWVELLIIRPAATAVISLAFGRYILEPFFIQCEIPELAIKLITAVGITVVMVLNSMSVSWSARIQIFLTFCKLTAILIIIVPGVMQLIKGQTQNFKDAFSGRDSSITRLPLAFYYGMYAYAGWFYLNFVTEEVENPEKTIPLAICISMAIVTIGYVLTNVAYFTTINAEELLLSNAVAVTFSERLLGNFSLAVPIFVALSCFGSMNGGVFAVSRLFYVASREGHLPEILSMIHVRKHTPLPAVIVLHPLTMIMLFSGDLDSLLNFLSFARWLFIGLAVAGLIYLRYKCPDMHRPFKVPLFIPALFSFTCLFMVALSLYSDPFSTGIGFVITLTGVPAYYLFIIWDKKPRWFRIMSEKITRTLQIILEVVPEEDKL
T1 sequence (P08195 1-529 partner): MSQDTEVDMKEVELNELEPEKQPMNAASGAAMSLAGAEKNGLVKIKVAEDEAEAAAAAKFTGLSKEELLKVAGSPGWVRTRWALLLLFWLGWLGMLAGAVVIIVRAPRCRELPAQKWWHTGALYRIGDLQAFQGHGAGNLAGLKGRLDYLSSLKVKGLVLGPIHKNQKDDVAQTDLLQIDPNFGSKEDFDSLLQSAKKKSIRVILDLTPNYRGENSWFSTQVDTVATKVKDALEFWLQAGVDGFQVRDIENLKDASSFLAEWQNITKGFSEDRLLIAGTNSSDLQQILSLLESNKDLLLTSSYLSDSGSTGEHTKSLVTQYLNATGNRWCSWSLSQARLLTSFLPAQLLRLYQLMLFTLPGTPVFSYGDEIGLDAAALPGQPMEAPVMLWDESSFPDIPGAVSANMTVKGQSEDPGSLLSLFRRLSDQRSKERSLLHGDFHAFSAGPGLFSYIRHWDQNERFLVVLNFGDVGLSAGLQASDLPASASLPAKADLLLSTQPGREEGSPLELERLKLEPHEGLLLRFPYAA
Put plainly: Inhibition of SXc−-mediated uptake of 3H-L-Glu into SNB19 cells. Conditions: for fold less effective than SAS: comparison of inhibition of SXc− with SAS. The format is cell-based. The gist of the method: (§1)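 Human SNB19 glioma cells were grown in DMEM/F-12 (pH 7.4) with 10% fetal calf serum at 37°C and 5% CO2. They were seeded at 3×10^4 cells/well and used after 3 days at 80–90% confluence. Cells were pre-incubated 5 min at 30°C in Na+-free (choline-Cl) HEPES-buffered Hank's salt solution, pH 7.4. Test compound was added simultaneously with 3H-L-Glu for 5 min at 30°C. Uptake was read by scintillation counting, normalised to BCA protein, and corrected by subtracting 4°C accumulation. Duplicate wells per experiment; n ≥ 3 experiments.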

For assay [2], the system named is SXc−. Conditions: previous work; cited from earlier work.
Assay [3] deals with T1, SXc−. The assay is described as follows: Kinetic analysis. The format is cell-based. As to conditions: for Inhibitory Mechanism: V vs [S] and Lineweaver-Burk plots, SNB19 cells. The method in brief: as §1
Where [4] appears, read: read-out: IC50 for the inhibition of SXc−-mediated uptake of 3H-L-Glu into SNB19 cells, Mean ± SEM (n ≥ 3), single concentration of L-Glu (100 μM), Na+-free buffer, 5 min, 30°C.

“Also recorded” adds a separate entry of the source. Read-outs that look alike come from different tables or passages of the source.

Turning to `Nc1cc(S(=O)(=O)O)cc2cc(S(=O)(=O)O)cc(O)c12` [4-Amino-5-OH-2,7-naphthylene-disulfonate], the “inhibitory activity at SXc− (in words)” value against SXc− [1] (3H-L-Glu uptake into SNB19 cells) was “inactive”. The IC50 at SXc− [1] (setting [4]) is over 500 µM.
Turning to `O=C(O)c1cc(N=Nc2ccc([N+](=O)[O-])cc2)ccc1O` [Mordant Orange 1], the IC50 at SXc− [1] (setting [4]) is 38 ± 3 µM.
`O=S(=O)(O)c1cc2cc(S(=O)(=O)O)c(O)cc2cc1O` [3,6-dihydroxy-2,7-naphthylene-disulfonate]: at SXc− [1] (setting [4]), the IC50 is over 500 µM.
On to `O=S(=O)(O)c1cc(O)c2c(O)c(/N=N/c3cccc4ccccc34)c(S(=O)(=O)O)cc2c1` [Pontacyl Violet 6R], for which the IC50 against SXc− [1] was over 250 µM.
In the case of `Nc1c(/N=N/c2ccc(-c3ccc(/N=N/c4cc(S(=O)(=O)O)c5ccccc5c4N)cc3)cc2)cc(S(=O)(=O)O)c2ccccc12` [Congo Red], the “block of glutamate uptake by SXc− (in words)” value in the assay with SXc− [2] is on record as “relatively poor blocker”.
For the compound Chrome Yellow, the “fold less effective than SAS” value on SXc− [1] is given as “about 5 fold”. Also, the IC50 on SXc− [1] (setting [4]) stood at 27 ± 4 µM.
Consider `CC(=O)Nc1cc(S(=O)(=O)O)cc2cc(S(=O)(=O)O)c(N=Nc3ccccc3)c(O)c12` [Acid Red 1], for which the IC50 at SXc− [1] (setting [4]) was 191 ± 8 µM.
Regarding `Nc1c(N=Nc2ccc([N+](=O)[O-])cc2)c(S(=O)(=O)[O-])cc2cc(S(=O)(=O)[O-])c(N=Nc3ccccc3)c(O)c12.[Na+].[Na+]` [Acid Black 1], the “Inhibitory Mechanism” value is reported as “Competitive” on SXc− [3] and “competitive mechanism; also recorded: competitive inhibition” at SXc− [3] (listed as Acid Black).
On to `Nc1cc(S(=O)(=O)O)cc2cc(S(=O)(=O)O)c(N=Nc3cc([N+](=O)[O-])cc(Cl)c3O)c(O)c12` [Gallion], for which the IC50 at SXc− [1] (setting [4]) is 155 ± 11 µM.
For `Nc1ccc(N=Nc2ccc(-c3ccc(N=Nc4ccc(N)c5ccc(S(=O)(=O)O)cc45)cc3)cc2)c2cc(S(=O)(=O)O)ccc12` [AANS #6], the “Inhibitory Mechanism” value at SXc− [3] was “Noncompetitive (Mixed)”; on SXc− [3] (listed as #6) it was “mixed inhibition”.
With `O=C(O)c1cc(/N=N/c2ccc(S(=O)(=O)Nc3ccccn3)cc2)ccc1O` [Sulfasalazine], at SXc− [3], the Ki stood at 10.4 ± 1.3 µM and the “Inhibitory Mechanism” value is “Competitive”. The “Inhibitory Mechanism” value at SXc− [3] (listed as SAS) was “competitive inhibition”.
With `COc1ccccc1N=Nc1c(S(=O)(=O)O)cc2cc(S(=O)(=O)O)cc(NC(C)=O)c2c1O` [Pontacyl Carmine 2B], at SXc− [1] (setting [4]), the IC50 was over 250 µM.
Regarding `O=C(O)c1cc(N=Nc2cccc([N+](=O)[O-])c2)ccc1[O-].[Na+]` [Alizarin Yellow GG], at SXc− [1], the “fold less effective than SAS” value was “about 5 fold”. In addition, on SXc− [1] (setting [4]), the IC50 stood at 30 ± 7 µM.
In the case of `O=[N+]([O-])c1ccc(N=Nc2c(S(=O)(=O)O)cc3cc(S(=O)(=O)O)cc(O)c3c2O)cc1` [Chromotrope 2B], the IC50 on SXc− [1] (setting [4]) amounted to 130 ± 23 µM.
In the case of `O=S(=O)(O)c1cc(O)c2c(O)c(N=Nc3ccccc3)c(S(=O)(=O)O)cc2c1` [Chromotrope 2R], the IC50 at SXc− [1] (setting [4]) came to 21 ± 5 µM.

A word on the IC50: it is the concentration needed to halve the response being measured. The Ki is a measure of affinity in units of concentration, obtained from inhibition or displacement.
